Screening data as filed in PubChem.
Bfl-1 A1 inh: inhibitors of the anti-apoptotic protein A1, read as caspase activation; MEF A1-2A-BIM cells, Caspase-Glo 3/7 luminescence, 3 h; percent of clofoctol response, vehicle zero; caspase activation, % (test concentration not listed); 330,000 tested, 0.066% active; AID 2462;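 active = over half of replicate activation scores above 10%, or exactly half above 10 with the replicate mean above 10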
UPR CHOP act: activators of apoptotic arm of unfolded protein response (CHOP). CHO-CHOP luciferase reporter, UPR activation, luminescence; percent of tunicamycin response over DMSO baseline. 330,000 tested, 0.34% active. activation, % at 10 µM;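 active = at 10 µM dose, activation of 40% or more, normalized to positive control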;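 also: 100% = tunicamycin at 10 µg/mL and 0% = DMSO alone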
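Dosing – one dose, 10 µM in 0.5% DMSO · System – CHO-CHOP cells, stable luciferase reporter of PERK-eIF2a-CHOP signalling · Input – 500 cells/well · Control set – tunicamycin 10 µg/mL final as positive, DMSO-only wells as negative · Timing – 6 h compound treatment, 37 °C · Measure – % activation vs tunicamycin · Technique – luminescence read with Steady-Glo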
UPR XBP1 act: adaptive UPR (XBP1) activation; activation, % at 20 µM; 330,000 tested, 0.33% active; CHO-XBP1 luciferase reporter, IRE1-XBP1 UPR activation, luminescence; percent of tunicamycin response, DMSO as zero;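 active = versus positive control, 20 µM dose yields 30% or more activation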;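 also: 100% = tunicamycin at 10 µg/mL and 0% = DMSO only wells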
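Material: IRE1-XBP1 luciferase reporter CHO line / Quantity: one thousand reporter cells per well / Buffer or medium: F12 with 10% serum / Compound: 20 µM single concentration, DMSO 1% / Times: 6 h treatment, 37 °C / Detection: Steady-Glo luciferase glow luminescence, 10 min after reagent addition / Benchmarks: tunicamycin high, DMSO low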
CHOP inhibitor: CHOP inhibition in unfolded protein response | 220,000 tested, 3.8% active | CHO-K1 CHOP-promoter luciferase, tunicamycin-induced, 15-18 h | inhibition, % at 10 µM;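 active = compounds that reduced the stress-induced luciferase reporter signal by more than about 70% of percent inhibition, limit read from the data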;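 also: 0% = tunicamycin plus vehicle and 100% = wells without tunicamycin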
CHOP confirm: confirmation of CHOP induction inhibitors. CHO-CHOP promoter luciferase reporter, tunicamycin-induced, luminescence. AID 504437. shares compounds with CHOP inhibitor. inhibition, % at 10 µM. 2,100 tested, 45% active;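 active = mean of three repeat readings of reporter signal inhibition above a set limit, cut at about 70% in these data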;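 also: 0% = tunicamycin plus vehicle and 100% = wells lacking tunicamycin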
Starred values were filed as active, the others as inactive; u = inconclusive; x = no result shown. The entries come from a sample that favours hits as a whole.

SMILES	Bfl-1 A1 inh	UPR CHOP act	UPR XBP1 act	CHOP inhibitor	CHOP confirm
CCOC(=O)c1ccc(NC(=O)Nc2ccc(OC)c(OC)c2)cc1	0	1	-2	12	x
Nc1ccc(N=Nc2ccccc2)c2cccnc12	1	5	15	x	x
COc1ccc(OCCn2nnc(-c3ccc(Cl)cc3)n2)cc1	2	1	-3	54	x
COc1cc(OC)c(-n2cc(-c3ccc(OC)c(OC)c3)[nH]c2=S)cc1Cl	0	3	-2	x	x
CCOc1ccc(Nc2nc(N3CCOCC3)nc(N3CCOCC3)n2)cc1	-1	-1	-2	x	x
CCCn1c(N/N=C(C)\C=C\c2ccccc2)nc2c1c(=O)[nH]c(=O)n2C	1	1	1	103*	-31
O=C(CN1C(=O)S/C(=C\c2ccc(Cl)cc2)C1=O)NC1C=CS(=O)(=O)C1 (stereo not given)	0	4	1	x	x
COc1ccc(C(=O)C(OC(=O)c2ccc(C)c(NC(C)=O)c2)c2ccccc2)cc1 (stereo not given)	0	2	-2	3	x
COc1cc(OC)cc(C(=O)NC(C(=O)NCCc2ccccn2)C(C)C)c1 (stereo not given)	1	0	-1	x	x
CCC(Cc1ccccc1)n1c(=S)[nH]c2ccccc2c1=O (stereo not given)	-1	-1	2	97*	82*
NC(=O)c1cc(-c2ccccc2)nc(N2CCCCCC2)n1	0	3	-2	103*	108*
COC(=O)C(Nc1ccccc1Cl)(c1cc(C)c(O)c(C)c1)C(F)(F)F (stereo not given)	0	1	-1	109*	97*
Nc1nc(Nc2cccc(Cl)c2)nc(NCc2ccco2)c1[N+](=O)[O-]	-1	6	8	0	x
CCc1c(C)sc(NC(=O)CSc2nc3c(c(C(F)(F)F)n2)CCc2ccccc2-3)c1C#N	1	1	5	97*	72*
COc1cccc(OCC(O)CN2CCN(c3ccccn3)CC2)c1 (stereo not given)	0	0	-2	14	x
CCCCCCCCNC(C)C(O)c1ccc(SC(C)C)cc1 (stereo not given)	-1	5	-4	108*	128*
CCOc1ccc(C(=O)Nc2ccc3c(c2)OCCO3)cc1	-7	-2	-7	x	x
CCOCCN1CCN(c2c(CC)c(C)nc3cc(-c4cc(OC)cc(OC)c4)nn23)CC1	1	0	3	29	x
c1ccc(Nc2ccc3c4c(cccc24)CC3)cc1	2	-2	-1	100*	49
O=C(CN1C(=O)CS/C1=C\c1nc(-c2ccc(Cl)cc2)cs1)Nc1cccnc1Cl	u	1	13	-6	x
FC(F)(F)c1cccc(NC(=S)NCC2COc3ccccc3O2)c1 (stereo not given)	0	-1	0	103*	2
O=C(Nc1ccc2nc(-c3ccccc3)[nH]c2c1)c1ccco1	-6	2	6	-16	x
CC(=O)C1=C(S(=O)(=O)c2ccc(C)cc2)CS(=O)(=O)C1	x	1	-2	98*	71*
Cc1cc2c3c(c1)C(C)(c1ccccc1)CC(C)(C)N3C(=O)C21C(C#N)=C(N)OC2=C1C(=O)CC(C)(C)C2 (stereo not given)	0	-1	2	107*	97*
COc1cccc(NC(=O)c2cc3c(=O)n4ccccc4nc3n(CC(C)C)c2=N)c1	-1	9	5	12	x
SMILES	Bfl-1 A1 inh	UPR CHOP act	UPR XBP1 act	CHOP inhibitor	CHOP confirm
C=CCN1CN(S(=O)(=O)c2cccc(Cl)c2)c2nc3ccccc3nc21	-1	2	1	x	x
CN1C(=O)CSC1=NCC12CC3CC(CC(C3)C1)C2	0	0	-5	105*	7
CCCCCCOC(=O)Nc1ccc(S(=O)(=O)Nc2cccc([N+](=O)[O-])c2)cc1	0	-2	1	106*	110*
COc1cc([C@@H]2c3cc4c(cc3[C@@H](O)[C@@H](CO)[C@@H]2CO)OCO4)cc(OC)c1O[Si](C)(C)C(C)(C)C	0	0	7	100*	117*
Cc1nn(-c2ccccc2Cl)c(Cl)c1/C=N/Nc1nc2ccccc2s1	-8	-6	-3	97*	98*
Cc1nc(SCC(=O)Nc2ccc(C)c(F)c2)c2oc3ccccc3c2n1	2	-1	2	102*	110*
O=C(Nc1ccc(F)cc1)N1CCn2c(nc3ccccc32)C1	1	1	3	98*	-3
O=C1CC(C(=O)Nc2ccc(Cl)c(Cl)c2)S/C(=N\N=C\c2ccco2)N1 (stereo not given)	0	2	2	100*	23
CC1(c2ccccc2)CC(C)(C)N2C(=O)C3(C(C#N)=C(N)Oc4cc(O)ccc43)c3cccc1c32 (stereo not given)	1	-1	0	106*	104*
CC1CCCCC1n1c(=S)[nH]c2ccccc2c1=O (stereo not given)	-1	-2	12	103*	11
COc1ccc(OCC(O)CN2CCC(CN3C(=O)c4cccc5cccc(c45)C3=O)CC2)cc1 (stereo not given)	1	1	0	x	x
CCOc1cccc(CN2CCN(c3cccc(C(F)(F)F)c3)CC2)c1O	0	0	0	100*	79*
O=C(NC(=S)NNC(=O)c1ccco1)c1ccc(Br)cc1	-1	2	-2	x	x
O=[N+]([O-])c1cccc(/C=N/Nc2nc(NCc3ccccc3)nc(N3CCOCC3)n2)c1	0	2	4	104*	2
O=c1c2ccccc2c(C=Nc2cccc(O)c2)c(O)n1-c1ccc2c(c1)OCO2	0	2	3	107*	16
COc1ccc(/C=N/NC(=O)CSCC(=O)Nc2ccccc2)cc1OC	0	-1	-1	-12	x
O=C1Nc2cc(Cl)ccc2Nc2cscc21	0	2	1	x	x
CCCCN(C)S(=O)(=O)c1ccc(C(=O)N=c2sc3cc(NC(C)=O)ccc3n2C)cc1	0	1	0	-20	x
Cc1ccc(-n2nc3c(c2NC(=O)c2ccccc2)CS(=O)(=O)C3)cc1C	0	3	-4	x	x
CC1(C)NC(=O)N(CC(=O)OCC(=O)NC(=O)c2ccccc2)C1=O	0	0	0	x	x
Cc1ccc(/C=C2\SC(=S)N(CCCC(=O)Nc3ccccn3)C2=O)cc1	0	-11	-8	111*	114*
COc1ccc(NC(=O)c2cc(S(=O)(=O)N3CCOCC3)ccc2C)cc1S(=O)(=O)N1CCOCC1	0	0	-2	x	x
COc1cc(NC(=O)Cn2c(C)cc3ccccc3c2=O)cc(OC)c1OC	1	-3	-4	97*	20
COc1ccc(CCNS(=O)(=O)CCNC(=O)c2ccc3c(c2)OCO3)cc1	2	2	-2	x	x
CCN(CC)c1ccc(NC2=C(Cl)C(=O)c3ccccc3C2=O)cc1	u	x	x	107*	-11
Cn1c(C(=O)N2CCN(c3ccc(Cl)cc3)CC2)cc2c(=O)[nH]c3ccccc3c21	0	0	2	10	x
